Compound activity deposited in PubChem by several laboratories.
B2AR ag: beta2AR agonists driving receptor internalization, primary screen, cell-based, FAP fluorogen, flow cytometry; Beta-2 adrenergic receptor (Homo sapiens), P07550; Am2.2-beta2AR cells; response, % (test concentration not listed); 0.43% of 340,000 active; AID 504454, 2011;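 active means response above a set limit, near 3 SD of response in nonfluorescent compounds, cut at about 42% in these data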
XBP1 UPR activ: activators of adaptive XBP1 UPR arm, primary screen, cell-based, CHO-XBP1 luciferase reporter, luminescence, uHTS. IRE1-XBP1 UPR activation; percent of tunicamycin response, DMSO as zero. activation, % at 20 µM. AID 463104, 2010. 0.33% of 330,000 active;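 active means versus positive control, 20 µM dose yields 30% or more activation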
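Assay system: IRE1-XBP1 luciferase reporter CHO line. Input: 1000 cells/well. Buffer or medium: F12 with 10% serum. Doses: 20 µM, 1% DMSO. Times: overnight seeding at 37 °C, 6 h compound treatment at 37 °C. Technique: Steady-Glo luciferase glow luminescence, 10 min after reagent addition.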
MDM2 E3 inh: MDM2-luciferase reporter signal enhancers, primary screen, MDM2 E3 ligase inhibitor project, cell-based, luminescence, 1536-well; cell-based MDM2 ubiquitination luciferase reporter, 2 h; 0 = plate control, 100 = twice control, blank-subtracted; signal enhancement, % at 5 µM; 0.11% of 210,000 active;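 active means signal enhancement of 30% or more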;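 further: luminescence tracks abundance of the self-degrading MDM2-luciferase fusion protein; higher signal means inhibition of MDM2 E3 ligase activity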
Target sequence (Q00987 whole entry, looked up, the tested form may be a part): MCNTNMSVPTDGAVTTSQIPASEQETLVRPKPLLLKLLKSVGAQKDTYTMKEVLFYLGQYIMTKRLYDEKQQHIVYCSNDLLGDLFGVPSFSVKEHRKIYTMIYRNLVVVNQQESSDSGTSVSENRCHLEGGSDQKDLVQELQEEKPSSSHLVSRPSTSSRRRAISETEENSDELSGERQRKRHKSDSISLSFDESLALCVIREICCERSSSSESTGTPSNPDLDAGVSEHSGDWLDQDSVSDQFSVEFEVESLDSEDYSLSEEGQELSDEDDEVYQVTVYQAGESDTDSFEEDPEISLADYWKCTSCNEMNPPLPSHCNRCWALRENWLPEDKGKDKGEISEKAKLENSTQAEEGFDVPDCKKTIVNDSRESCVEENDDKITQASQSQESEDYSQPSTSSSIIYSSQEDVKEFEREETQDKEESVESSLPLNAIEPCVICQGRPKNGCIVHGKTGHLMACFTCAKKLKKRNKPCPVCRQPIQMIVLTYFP
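Assay system: stable mammalian line carrying autodegrading MDM2–luciferase fusion reporter; amount: 2000 cells seeded into each well; buffer or medium: DMEM; benchmarks: plate control and blank wells; signal: luciferase luminescence; timing: 2 h compound exposure at 37 °C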
Dynein transport: inhibitors of GR-EGFP nuclear translocation, primary screen, dynein cargo transport inhibitor project, imaging, high-content, 3617.4 mouse cells; AID 1381, 2008; 0.47% of 220,000 active; test concentration mostly 20 µM; stimulated with dexamethasone, 1 µM; active compounds read low; z-score, hits read low;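 active means plate z-score of nuclear minus cytoplasmic receptor signal below a set negative limit, without overly bright fluorescence or cell loss, cut at about -3.5 in these data, passing the limit was not always enough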;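 further: z-score of nuclear minus cytoplasmic ring GR-EGFP intensity difference per well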
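medium = tetracycline-free induction medium containing charcoal-stripped FBS | probe or stimulus = dexamethasone, 1.0 µM final | timing = 48 h induction, then 1 h compound, then 30 min agonist, 37 °C | detection = automated 10x imaging of fixed Hoechst-stained cells | read-out basis = nuclear versus cytoplasmic GR-EGFP signal, averaged per well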
Mdm2-MdmX inh: inhibitors of human Mdm2-MdmX association, primary screen, cell-based, luminescence, split luciferase, SaOS-2, uHTS; SaOS-2 split-luciferase Mdm2/MdmX complementation; inhibition, % at 8 µM; 3% of 330,000 active;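 active means inhibition of at least 50% at 8 µM in the primary screen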
CHOP UPR activ: activators of apoptotic CHOP UPR arm, primary screen, cell-based, CHO-CHOP luciferase reporter, luminescence, uHTS | activation, % at 10 µM | 0.34% of 330,000 active | UPR activation; percent of tunicamycin response over DMSO baseline;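 active means at 10 µM dose, activation of 40% or more, normalized to positive control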
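measured by = luciferase luminescence | assay system = CHO-CHOP cells, stable luciferase reporter of PERK-eIF2a-CHOP signalling | amount = 500 reporter cells seeded per well | timing = 6 h compound exposure at 37 °C after overnight seeding | controls = positive tunicamycin 10 µg/mL, negative DMSO alone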
Dynein inh conf: dynein cargo transport inhibitors, GR-EGFP translocation, confirmation, imaging, high-content imaging, GR-EGFP cells; AID 463116, 2010; 3617.4 GR-EGFP nuclear translocation imaging, dexamethasone-induced; 69% of 1,000 active; shares compounds with Dynein transport; calls only at 20 µM;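 active means inhibition of receptor movement into the nucleus at or above a set limit in both runs, with normal cell brightness and cell count; inconclusive means limit reached in only one run, brightness and count normal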;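 further: dexamethasone at 1 µM final in well for 30 min; nuclear minus cytoplasmic GR-EGFP mean intensity difference in channel 2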
Of the large screens only hits and unclear results are named; the others gave an inactive call (follow-up assays come after a bar, where shown). A selection: hits, their analogues and other compounds. The true share with any hit is near 3.7%.

COCc1cc(C)nc(SCC(=O)Oc2ccccc2)c1C#N	none
Nc1c(C(=O)N/N=C/c2ccc(F)cc2)oc2nc(-c3ccccc3)cc(-c3ccco3)c12	none | Dynein inh conf inactive
COc1ccc(C(=O)C[n+]2cc(-c3ccc(OC)cc3)n3c2CCCC3)cc1	none
COc1ccc(C(=O)N[C@H](C(=O)NC2CCCCC2)C(C)C)cc1	none (no result: MDM2 E3 inh, Dynein transport)
CCOC(=O)c1nc(S(C)(=O)=O)ncc1Cl	Dynein transport -5.1 | Dynein inh conf inactive
O=C1CC(c2ccccc2)CC(=O)N1c1ccc(C(F)(F)F)cc1	none (no result: MDM2 E3 inh, Dynein transport)
COc1ccc2cc(C#N)c(SCC(=O)Nc3nonc3C)nc2c1	none (no result: MDM2 E3 inh, Dynein transport)
O=[N+]([O-])c1ccc(Sc2ncccn2)c([N+](=O)[O-])c1	Dynein transport -4.8 | Dynein inh conf inactive
CCOC(=O)c1nc(S(C)(=O)=O)ncc1N1CCOCC1	none
CCCN(CC(=O)Nc1ccccc1OC)C(=O)c1ccc(S(=O)(=O)Nc2ccccc2)cc1	none (no result: MDM2 E3 inh, Dynein transport)
OCc1cn(-c2ccccc2)nc1-c1ccc(-c2nn(-c3ccccc3)cc2CO)cc1	none
O=C(Nc1ccc(C2=NCCN2)cc1)c1ccc(Cl)c(C(=O)Nc2ccc(C3=NCCN3)cc2)c1	none (no result: B2AR ag)
CC(OC(=O)c1ccc2c(=O)n3c(nc2c1)CCC3)C(=O)NC1CCCCC1C (stereo unspecified)	none (no result: MDM2 E3 inh, Dynein transport)
Nc1cccc2c1C(=O)N(C(=O)/C=C/c1ccc(F)cc1)C2=O	B2AR ag 87, Dynein transport -4.7 | Dynein inh conf active
COC(=O)[C@@]1(Cc2ccccc2)[C@@H]2C(=CC(=O)[C@H]2CC(=O)C(=O)N(C)C)CN1C(=O)c1ccccc1	Dynein transport -5.2 (no result: MDM2 E3 inh) | Dynein inh conf active
Nc1nnc(N)c2ccccc12	none
COc1cccc(/C=C/C(=O)c2ccc(C)c([N+](=O)[O-])c2)c1	Dynein transport -4 | Dynein inh conf active
COC(=O)C(=C/C(C)=C/c1cccs1)C(=O)OC	Dynein transport -4 | Dynein inh conf inconclusive
CC(=O)c1ccc(NS(=O)(=O)c2ccc(-c3cnc(C4CC4)o3)cc2)cc1	none (no result: MDM2 E3 inh, Dynein transport)
Cc1nc(COC(=O)c2cc(O)c3ccccc3c2O)cs1	Dynein transport -3.6 (no result: XBP1 UPR activ, Mdm2-MdmX inh, CHOP UPR activ) | Dynein inh conf inactive
COc1ccc(-c2cc(C(F)(F)F)nc(S(=O)(=O)CCCC(=O)Nc3cc(C)on3)n2)cc1OC	Dynein transport -5 (no result: XBP1 UPR activ, Mdm2-MdmX inh, CHOP UPR activ) | Dynein inh conf active
CCOC(=O)C1=C(SCC)c2cc3c(n2C1=O)CCCC3	Dynein transport -3.6 | Dynein inh conf active
Cc1cccn2c(=O)c(C=O)c(Cl)nc12	Dynein transport -5.9 | Dynein inh conf active
C/C(CC(=O)Nc1ccccn1)=N\NC(=O)c1ccncc1	none (no result: B2AR ag, MDM2 E3 inh, Dynein transport)
CCC1CCc2c(c3ccccc3[nH]c2=O)O1 (stereo unspecified)	none
CC[n+]1c(/C=C/C=C/N(C(C)=O)c2ccccc2)sc2cc(OC)ccc21	Dynein transport -3.8 (no result: B2AR ag, XBP1 UPR activ, Mdm2-MdmX inh, CHOP UPR activ) | Dynein inh conf active
Cc1cc(N2CCOCC2)nc2ccc(NC(=S)N3CCN(c4ccccc4)CC3)cc12	none
O=c1c(Cl)c(NCCCO)cnn1-c1nc2ccccc2[nH]1	Dynein transport -4.2 | Dynein inh conf active
Cc1ccc2nc(Nc3ccc4[nH]c(=O)[nH]c4c3)c(-n3nc(C)cc3C)nc2c1	none | Dynein inh conf inactive
O=S(=O)(Nc1nc2ccccc2nc1NCc1ccco1)c1ccc(Cl)cc1	none
O=S1(=O)C=C(Sc2nc3ccccc3s2)c2ccccc21	MDM2 E3 inh 52, Dynein transport -4.1 (no result: B2AR ag) | Dynein inh conf active
CN(CC(=O)Nc1c(Cl)cccc1Cl)C(=O)c1ccc2nc[nH]c2c1	none (no result: MDM2 E3 inh, Dynein transport)
COc1ccc(OC)c(CCNC(=O)Cn2sc3nc(C)cc(C)c3c2=O)c1	Dynein transport -4.1 (no result: B2AR ag) | Dynein inh conf active
CCOC(=O)CSC1=NC(=O)/C(=C/c2ccc(Br)cc2)S1	Dynein transport -4.3 | Dynein inh conf active
CC(=O)/C=C1/C(=O)Nc2ccccc21	Dynein transport -5.6 | Dynein inh conf active
COc1cc2c(cc1OC)C(Cc1ccc(O)cc1)N(C)CC2 (stereo unspecified)	Dynein transport -4.7 | Dynein inh conf inactive
N#CC(C#N)=C1C=C2C=C(N3CCCCCC3)CCC2CC1 (stereo unspecified)	Dynein transport -3.7 (no result: B2AR ag, XBP1 UPR activ, Mdm2-MdmX inh, CHOP UPR activ) | Dynein inh conf active
O=C(NC12CC3CC(CC(C3)C1)C2)c1ccc(N2CCNCC2)c([N+](=O)[O-])c1	none
Oc1ccccc1CC=NC1CCCCC1	none (no result: XBP1 UPR activ, MDM2 E3 inh, Dynein transport, Mdm2-MdmX inh, CHOP UPR activ)
C=CCN(CC=C)c1cnn(-c2nc3ccccc3[nH]2)c(=O)c1Cl	none
CC1(C(=O)Nc2cccc(-n3cnnn3)c2)Cc2ccccc2C(=O)O1 (stereo unspecified)	none (no result: MDM2 E3 inh, Dynein transport)
O=C(c1ccc(S(=O)(=O)Cc2cc(F)ccc2F)c([N+](=O)[O-])c1)N1CCCC1	Dynein transport -4.6 | Dynein inh conf active
CC(=O)c1cccc(NS(=O)(=O)c2c(C(=O)N3CCOCC3)c(C)n(C)c2C)c1	none (no result: MDM2 E3 inh, Dynein transport)
CCOC(=O)c1cnc2c(F)ccc(F)c2c1Sc1ccccc1	Dynein transport -4 | Dynein inh conf active
Cc1cc(-c2nnc(-c3ccccc3)c(-c3ccccc3)n2)c(C)o1	Dynein transport -3.7 | Dynein inh conf inactive
Cc1cc(C)c2c(=O)n(CC(=O)NC3CCCC3)sc2n1	Dynein transport -4.2 | Dynein inh conf active
CCN1CCN(c2cc(C)c3cc(NC(=S)N4CCC5(CC4)OCCO5)ccc3n2)CC1	none
O=[N+]([O-])c1ccc(Sc2nccn2Cc2ccccc2)c([N+](=O)[O-])c1	Dynein transport -4.6 | Dynein inh conf active
CCCn1nc(-c2ccccc2)c2nc3ccccc3nc21	none (no result: B2AR ag) | Dynein inh conf inactive
Cc1ccc(-n2ncc(Br)c(Br)c2=O)cc1	Dynein transport -5.9 (no result: XBP1 UPR activ, Mdm2-MdmX inh, CHOP UPR activ) | Dynein inh conf active
COc1ccc2sc(N(CCCN(C)C)C(=O)c3ccc(S(=O)(=O)N4CCCC4)cc3)nc2c1	none (no result: MDM2 E3 inh, Dynein transport)
